Blank lines part the entries; values can stand above or below the compound they belong to.
How the values were obtained:
Rattus norvegicus [1] = assay: Evaluated for the distribution of radioactivity in tissues of female Fischer rats kidneys after 5 minutes intravenous administration; dose/g, range 9.87-11.9; assay type: ADME, organism-based, Kidney; settings: in vivo
Rattus norvegicus [2] = assay: Evaluated for the distribution of radioactivity in tissues of female Fischer rats liver after 30 minutes intravenous administration.; dose/g, range 0.23-0.29; assay type: ADME, organism-based; settings: in vivo, 0.5 h
Rattus norvegicus [3] = assay: Evaluated for the distribution of radioactivity in tissues of female Fischer rats blood after 5 minutes intravenous administration; dose/g, range 0.44-0.52; assay type: ADME, organism-based; settings: in vivo
Rattus norvegicus [4] = assay: Evaluated for the distribution of radioactivity in tissues of female Fischer rats heart after 5 minutes intravenous administration; dose/g, range 2.72-3.52; assay type: ADME, organism-based; settings: in vivo
Rattus norvegicus [5] = assay: Evaluated for the distribution of radioactivity in tissues of female Fischer rats thyroid after 60 minutes intravenous administration; dose/g, range 55-102; assay type: ADME, organism-based, Thyroid gland; settings: in vivo, 1 h
In short: (§1)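 Female Fischer 344 rats (10-12 weeks, 170-200 g), fed ad libitum, got a single iv tail-vein injection under ether anaesthesia of the 125I-labelled cation (2.85-8.38 μCi). The tracer was dissolved in Me2SO, diluted with saline to 1% Me2SO and filtered. At the set times rats were killed by cervical fracture and blood taken by cardiac puncture. Organs were rinsed, blotted, weighed and gamma-counted against injectate standards. Results are %dose/g, mean and range, n=5. Thyroid weight was taken as 7.5 mg/100 g body weight.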

Rattus norvegicus [6] = assay: Evaluated for the distribution of radioactivity in tissues of female Fischer rats lungs after 5 minutes intravenous administration; dose/g, range 1.20-1.52; assay type: ADME, organism-based, Lung; settings: in vivo; in short: as §1
Rattus norvegicus [7] = assay: Evaluated for the distribution of radioactivity in tissues of female Fischer rats thyroid after 30 minutes intravenous administration; dose/g, range 33-60; assay type: ADME, organism-based, Thyroid gland; settings: in vivo, 0.5 h; in short: as §1
Rattus norvegicus [8] = assay: Evaluated for the distribution of radioactivity in tissues of female Fischer rats liver after 5 minutes intravenous administration; dose/g, range 0.93-1.20; assay type: ADME, organism-based; settings: in vivo; in short: as §1
Rattus norvegicus [9] = assay: Evaluated for the distribution of radioactivity in tissues of female Fischer rats lungs after 30 minutes intravenous administration; dose/g, range 1.07-1.30; assay type: ADME, organism-based, Lung; settings: in vivo, 0.5 h; in short: as §1
Rattus norvegicus [10] = assay: Evaluated for the distribution of radioactivity in tissues of female Fischer rats blood after 60 minutes intravenous administration; dose/g, range 0.16-0.21; assay type: ADME, organism-based; settings: in vivo, 1 h
Rattus norvegicus [11] = assay: Evaluated for the distribution of radioactivity in tissues of female Fischer rats thyroid after 5 minutes intravenous administration; dose/g, range 29-36; assay type: ADME, organism-based, Thyroid gland; settings: in vivo; in short: as §1
Rattus norvegicus [12] = assay: Evaluated for the distribution of radioactivity in tissues of female Fischer rats blood after 30 minutes intravenous administration; dose/g, range 0.25-0.32; assay type: ADME, organism-based; settings: in vivo, 0.5 h
Rattus norvegicus [13] = assay: Evaluated for the distribution of radioactivity in tissues of female Fischer rats kidneys after 30 minutes intravenous administration; dose/g, range 6.28-7.41; assay type: ADME, organism-based, Kidney; settings: in vivo, 0.5 h
Rattus norvegicus [14] = assay: Evaluated for the distribution of radioactivity in tissues of female Fischer rats kidneys after 60 minutes intravenous administration; dose/g, range 3.33-4.68; assay type: ADME, organism-based, Kidney; settings: in vivo, 1 h
Rattus norvegicus [15] = assay: Evaluated for the distribution of radioactivity in tissues of female Fischer rats heart after 30 minutes intravenous administration; dose/g, range 2.47-2.96; assay type: ADME, organism-based; settings: in vivo, 0.5 h
Rattus norvegicus [16] = assay: Evaluated for the distribution of radioactivity in tissues of female Fischer rats heart after 60 minutes intravenous administration; dose/g, range 2.88-4.32; assay type: ADME, organism-based; settings: in vivo, 1 h
Rattus norvegicus [17] = assay: Evaluated for the distribution of radioactivity in tissues of female Fischer rats lungs after 60 minutes intravenous administration; dose/g, range 0.97-1.54; assay type: ADME, organism-based, Lung; settings: in vivo, 1 h; in short: as §1
Rattus norvegicus [18] = assay: Evaluated for the distribution of radioactivity in tissues of female Fischer rats liver after 60 minutes intravenous administration; dose/g, range 0.14-0.19; assay type: ADME, organism-based; settings: in vivo, 1 h; in short: as §1
Rattus norvegicus [19] = assay: Evaluated for the distribution of radioactivity in tissues of female Fischer rats lungs after 60 minutes intravenous administration; dose/g, range 0.94-1.36; assay type: ADME, organism-based, Lung; settings: in vivo, 1 h; in short: as §1
Rattus norvegicus [20] = assay: Evaluated for the distribution of radioactivity in tissues of female Fischer rats liver after 60 minutes intravenous administration; dose/g, range 0.15-0.19; assay type: ADME, organism-based; settings: in vivo, 1 h; in short: as §1
Rattus norvegicus [21] = assay: Evaluated for the distribution of radioactivity in tissues of female Fischer rats blood after 30 minutes intravenous administration; dose/g, range 0.18-0.24; assay type: ADME, organism-based; settings: in vivo, 0.5 h
Rattus norvegicus [22] = assay: Evaluated for the distribution of radioactivity in tissues of female Fischer rats lungs after 5 minutes intravenous administration; dose/g, range 1.18-1.44; assay type: ADME, organism-based, Lung; settings: in vivo; in short: as §1
Rattus norvegicus [23] = assay: Evaluated for the distribution of radioactivity in tissues of female Fischer rats blood after 5 minutes intravenous administration; dose/g, range 0.32-0.46; assay type: ADME, organism-based; settings: in vivo
Rattus norvegicus [24] = assay: Evaluated for the distribution of radioactivity in tissues of female Fischer rats thyroid after 5 minutes intravenous administration; dose/g, range 16-32; assay type: ADME, organism-based, Thyroid gland; settings: in vivo; in short: as §1
Rattus norvegicus [25] = assay: Evaluated for the distribution of radioactivity in tissues of female Fischer rats liver after 5 minutes intravenous administration; dose/g, range 1.06-1.70; assay type: ADME, organism-based; settings: in vivo; in short: as §1
Rattus norvegicus [26] = assay: Evaluated for the distribution of radioactivity in tissues of female Fischer rats kidneys after 30 minutes intravenous administration; dose/g, range 6.47-10.2; assay type: ADME, organism-based, Kidney; settings: in vivo, 0.5 h
Rattus norvegicus [27] = assay: Evaluated for the distribution of radioactivity in tissues of female Fischer rats heart after 5 minutes intravenous administration; dose/g, range 2.82-3.86; assay type: ADME, organism-based; settings: in vivo
Rattus norvegicus [28] = assay: Evaluated for the distribution of radioactivity in tissues of female Fischer rats lungs after 30 minutes intravenous administration; dose/g, range 1.12-1.39; assay type: ADME, organism-based, Lung; settings: in vivo, 0.5 h; in short: as §1
Rattus norvegicus [29] = assay: Evaluated for the distribution of radioactivity in tissues of female Fischer rats thyroid after 60 minutes intravenous administration; dose/g, range 32-43; assay type: ADME, organism-based, Thyroid gland; settings: in vivo, 1 h; in short: as §1
Rattus norvegicus [30] = assay: Evaluated for the distribution of radioactivity in tissues of female Fischer rats liver after 30 minutes intravenous administration; dose/g, range 0.22-0.30; assay type: ADME, organism-based; settings: in vivo, 0.5 h
Rattus norvegicus [31] = assay: Evaluated for the distribution of radioactivity in tissues of female Fischer rats kidneys after 60 minutes intravenous administration; dose/g, range 5.02-6.57; assay type: ADME, organism-based, Kidney; settings: in vivo, 1 h
Rattus norvegicus [32] = assay: Evaluated for the distribution of radioactivity in tissues of female Fischer rats heart after 30 minutes intravenous administration; dose/g, range 2.67-3.69; assay type: ADME, organism-based; settings: in vivo, 0.5 h
Rattus norvegicus [33] = assay: Evaluated for the distribution of radioactivity in tissues of female Fischer rats thyroid after 30 minutes intravenous administration; dose/g, range 29-44; assay type: ADME, organism-based, Thyroid gland; settings: in vivo, 0.5 h; in short: as §1
Rattus norvegicus [34] = assay: Evaluated for the distribution of radioactivity in tissues of female Fischer rats kidneys after 5 minutes intravenous administration; dose/g, range 11.7-14.6; assay type: ADME, organism-based, Kidney; settings: in vivo
Rattus norvegicus [35] = assay: Evaluated for the distribution of radioactivity in tissues of female Fischer rats blood after 60 minutes intravenous administration; dose/g, range 0.15-0.20; assay type: ADME, organism-based; settings: in vivo, 1 h
Rattus norvegicus [36] = assay: Evaluated for the distribution of radioactivity in tissues of female Fischer rats heart after 60 minutes intravenous administration; dose/g, range 3.21-3.92; assay type: ADME, organism-based; settings: in vivo, 1 h

- Distribution (Rattus norvegicus [1]): 11.06%
- Distribution (Rattus norvegicus [2]): 0.25%
- Distribution (Rattus norvegicus [3]): 0.47%
- Distribution (Rattus norvegicus [4]): 2.99%
- Distribution (Rattus norvegicus [5]): 71%
- Distribution (Rattus norvegicus [6]): 1.31%
- Distribution (Rattus norvegicus [7]): 45%
- Distribution (Rattus norvegicus [8]): 1.06%
- Distribution (Rattus norvegicus [9]): 1.2%
- Distribution (Rattus norvegicus [10]): 0.19%
- Distribution (Rattus norvegicus [11]): 31%
- Distribution (Rattus norvegicus [12]): 0.28%
- Distribution (Rattus norvegicus [13]): 6.89%
- Distribution (Rattus norvegicus [14]): 4.15%
- Distribution (Rattus norvegicus [15]): 2.67%
- Distribution (Rattus norvegicus [16]): 3.42%
- Distribution (Rattus norvegicus [17]): 1.16%
- Distribution (Rattus norvegicus [18]): 0.17%
Compound: I/C=C/CCC[P+](C1CCCCC1)(C1CCCCC1)C1CCCCC1.[I-]

- Distribution (Rattus norvegicus [19]): 1.15%
- Distribution (Rattus norvegicus [20]): 0.17%
- Distribution (Rattus norvegicus [21]): 0.2%
- Distribution (Rattus norvegicus [22]): 1.32%
- Distribution (Rattus norvegicus [23]): 0.37%
- Distribution (Rattus norvegicus [24]): 25%
- Distribution (Rattus norvegicus [25]): 1.39%
- Distribution (Rattus norvegicus [26]): 8.41%
- Distribution (Rattus norvegicus [27]): 3.44%
- Distribution (Rattus norvegicus [28]): 1.24%
- Distribution (Rattus norvegicus [29]): 39%
- Distribution (Rattus norvegicus [30]): 0.26%
- Distribution (Rattus norvegicus [31]): 5.66%
- Distribution (Rattus norvegicus [32]): 3.17%
- Distribution (Rattus norvegicus [33]): 38%
- Distribution (Rattus norvegicus [34]): 13.07%
- Distribution (Rattus norvegicus [35]): 0.17%
- Distribution (Rattus norvegicus [36]): 3.47%
Compound: I/C=C/CCC[P+](c1ccccc1)(C1CCCCC1)C1CCCCC1.[I-]

From ChEMBL document CHEMBL1122900, “Effects of alkyl and aryl substitution on the myocardial specificity of radioiodinated phosphonium, arsonium, and ammonium cations” (J Med Chem, 1985)
